Source: ChEMBL document CHEMBL1141343, “Scalarane sesterterpenes from a marine sponge of the genus Spongia and their FXR antagonistic activity” (J Nat Prod, 2007)
pIC50: −log10 of the molar value. The source made the active and inactive calls. The calls are words filed in the database; no cut-off is given here.

What was measured:
Bile acid receptor = biological target: T1, Bile acid receptor (Homo sapiens, UniProt Q96RI1); test: Antagonist activity at human FXR expressed in monkey CV1 cells after 24 hrs by ecdysone receptor response element-driven luciferase reporter assay; format: functional, cell-based, CV-1
T1 sequence (Q96RI1 whole entry): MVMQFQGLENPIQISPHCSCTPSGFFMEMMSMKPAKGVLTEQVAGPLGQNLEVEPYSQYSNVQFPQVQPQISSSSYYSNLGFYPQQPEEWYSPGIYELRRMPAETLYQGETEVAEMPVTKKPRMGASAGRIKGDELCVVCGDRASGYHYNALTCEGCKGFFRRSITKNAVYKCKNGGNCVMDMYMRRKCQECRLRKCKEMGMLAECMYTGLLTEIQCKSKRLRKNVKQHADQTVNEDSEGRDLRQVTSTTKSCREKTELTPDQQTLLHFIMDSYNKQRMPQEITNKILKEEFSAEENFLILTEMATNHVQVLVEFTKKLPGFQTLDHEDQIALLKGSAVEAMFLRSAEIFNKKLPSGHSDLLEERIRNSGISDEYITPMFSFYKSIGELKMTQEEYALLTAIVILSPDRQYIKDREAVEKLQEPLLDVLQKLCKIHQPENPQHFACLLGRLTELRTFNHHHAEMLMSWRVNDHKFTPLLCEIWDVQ
Summary of the method: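 Full-length human FXR, EcRE-driven luciferase reporter and β-galactosidase plasmid cotransfected into CV-1 cells, seeded 24 h beforehand in DMEM with 10% lipid-depleted FBS at 37 °C, 5% CO2. After a further 24 h, cells were exposed to compound or DMSO vehicle with 50 µM CDCA. Harvest was at 24 h, with luciferase normalized to β-galactosidase. Triplicate wells, three repeats.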

[1] = Cytotoxicity against monkey CV1 cells after 24 hrs by MTT assay; format: cell-based; settings: Chlorocebus aethiops, CV-1, 24 h
Summary of the method: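 CV-1 monkey kidney cells plated in DMEM with 10% FBS at 37 °C, 5% CO2, grown 24 h, then exposed to compounds at a range of concentrations for 24 h. MTT at 1 mg/mL added for 1 h at 37 °C. Formazan dissolved in DMSO and absorbance read at 450 nm. Each experiment repeated more than three times.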

[2] = biological target: T2, Bile acid receptor (Homo sapiens) (UniProt Q96RI1); test: Inhibition of CDCA-mediated interaction between FXR ligand binding domain and SRC1 at 25 uM by SPR spectroscopy
T2 sequence (whole entry): T1 sequence (Q96RI1 whole entry)
Summary of the method: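 Human FXR LBD (4 µM) preincubated 1 h with compound plus 50 µM CDCA, then injected for 120 s over an immobilized SRC-1 coactivator peptide surface, followed by a 120 s buffer wash. Biacore SPR, 25 °C.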

SMILES	pIC50 (Bile acid receptor)	pIC50 [1]	Activity [2]
C[C@]1(CO)CCC[C@]2(C)[C@H]3C[C@@H](O)[C@]4(C)[C@H]5COC(=O)C5=CC[C@H]4[C@]3(C)CC[C@@H]12	< 4.00	< 4.00	
CC(=O)O[C@@H]1C[C@@H]2[C@@]3(C)CCCC(C)(C)[C@@H]3CC[C@@]2(C)[C@@H]2CC=C3C(=O)O[C@@H](O)[C@@H]3[C@@]12C	4.22	4.12	Active
CO[C@@H]1OC(=O)C2=CC[C@H]3[C@]4(C)CC[C@H]5C(C)(C)CCC[C@]5(C)[C@H]4C[C@@H](O)[C@]3(C)[C@H]21	4.62	4.32	Active
CC1(C)CCC[C@]2(C)[C@H]3C[C@@H](O)[C@]4(C)[C@H]5COC(=O)C5=CC[C@H]4[C@]3(C)CC[C@@H]12	4.50	4.38	Active
CC1(C)CCC[C@]2(C)[C@H]3C[C@@H](O)[C@]4(C)[C@@H]5C(=CC[C@H]4[C@]3(C)CC[C@@H]12)C(=O)O[C@H]5O	4.12	4.11	Active
C[C@@]1(CO)CCC[C@]2(C)[C@H]3C[C@@H](O)[C@]4(C)[C@H]5COC(=O)C5=CC[C@H]4[C@]3(C)CC[C@@H]12	5.62	4.31	
